Results from ChEMBL document CHEMBL3045710, “Antifungal activity of 4'-(2,6,6-Trimethyl-2-cyclohexen-1-yl)-3'-butene-2'-ketoxime N-O-alkyl ethers” (2010).
Converted amounts (≈) assume the structure as drawn. The source made the active and inactive calls. The calls are words filed in the database; no cut-off is given here.

Columns and labels:
Athelia rolfsii = assay: Antifungal activity against Athelia rolfsii assessed as growth inhibition at 28 degC; format: functional; details: Agroathelia rolfsii; read-out: ED50 (the source's name)
Procedure, shortened: (§1)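 Poisoned food technique on PDA: compound in acetone added to medium at 1000, 500, 250, 125, 100, 50, 25 and 10 μg/mL (final in medium). Acetone 1 mL serves as the control. A 5 mm mycelial disk from a 2-week-old colony is placed centrally. Plates are incubated at 28 °C until control growth is nearly complete. Colony diameter is measured and %inhibition = (C−T)/C×100, four replicates. ED50 is obtained by probit analysis of Abbott-corrected inhibition.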

Sclerotinia sclerotiorum [1] = assay: Antifungal activity against Sclerotinia sclerotiorum assessed as growth inhibition at 28 degC; format: functional; details: read-out: ED50 (the source's name); procedure, shortened: as §1
Macrophomina phaseolina [2] = assay: Antifungal activity against Rhizoctonia bataticola assessed as growth inhibition at 28 degC; format: functional; details: read-out: ED50 (the source's name); procedure, shortened: as §1
Macrophomina phaseolina [3] = assay: Antifungal activity against Macrophomina phaseolina assessed as growth inhibition at 28 degC; format: functional; details: read-out: ED50 (the source's name); procedure, shortened: as §1
Sclerotinia sclerotiorum [4] = assay: Antifungal activity against Sclerotinia sclerotiorum infected pea plants assessed as healthy plants at 1 % aqueous emulsion measured on day 7; format: functional
Procedure, shortened: (§2)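 Greenhouse pea assay: S. sclerotiorum inoculum grown in potato dextrose broth, homogenized and mixed into autoclaved, sieved composted soil, then incubated 5-7 days at ~25 °C. Formulated compound is applied as 1 or 5% aqueous emulsion at 5.0 mL per 150 cm3 soil and held 7 days in sealed bags. Symptoms (water-soaked spots) and symptomless plants are scored 7, 14 and 21 days after transplanting, 20 plants per treatment.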

Sclerotinia sclerotiorum [5] = assay: Antifungal activity against Sclerotinia sclerotiorum infected pea plants assessed as healthy plants at 1 % aqueous emulsion measured on day 21; format: functional; procedure, shortened: as §2
Sclerotinia sclerotiorum [6] = assay: Antifungal activity against Sclerotinia sclerotiorum infected pea plants assessed as prevention of water soaked spots at 5 % aqueous emulsion measured on day 21; format: functional, organism-based; procedure, shortened: as §2
Sclerotinia sclerotiorum [7] = assay: Antifungal activity against Sclerotinia sclerotiorum infected pea plants assessed as healthy plants at 5 % aqueous emulsion measured on day 21; format: functional; procedure, shortened: as §2
Sclerotinia sclerotiorum [8] = assay: Antifungal activity against Sclerotinia sclerotiorum infected pea plants assessed as healthy plants at 0.364 mL of ai/150cm'3 measured after 14 days; format: functional
Procedure, shortened: (§3)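 S. sclerotiorum inoculum was grown in potato dextrose broth at 27 °C for 7 days, then in water at 20 °C for 3-4 weeks, then homogenized, filtered and sonicated. It was mixed into sieved, autoclaved compost soil and held about 25 °C for 5-7 days. Fungicide was incorporated and soil was bagged 7 days. Pea was transplanted. Symptomless plants were scored at 7, 14 and 21 days (20 plants/treatment, six trials), arcsine-square-root transformed, repeated-measures ANOVA.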

Sclerotinia sclerotiorum [9] = assay: Antifungal activity against Sclerotinia sclerotiorum infected pea plants assessed as healthy plants at 0.364 mL of ai/150cm'3 measured after 21 days; format: functional; procedure, shortened: as §3

Row | Structure (SMILES) | EC50 (Athelia rolfsii) [µg/mL] | EC50 (Sclerotinia sclerotiorum [1]) [µg/mL] | EC50 (Macrophomina phaseolina [2]) [µg/mL] | EC50 (Macrophomina phaseolina [3]) [µg/mL] | Activity (Sclerotinia sclerotiorum [4]) [%] | Activity (Sclerotinia sclerotiorum [5]) [%] | Activity (Sclerotinia sclerotiorum [6]) | Activity (Sclerotinia sclerotiorum [7]) [%] | Activity (Sclerotinia sclerotiorum [8]) [%] | Activity (Sclerotinia sclerotiorum [9]) [%]
1 | CC1=CCCC(C)(C)C1/C=C/C(C)=N\OCC(C)C (configuration not stated) | 47.6 (≈ 181 µM) | 79 (≈ 300 µM) | 58.7 (≈ 223 µM) | 101 (≈ 383 µM) | – | – | – | – | – | –
2 | CCCO/N=C(C)\C=C\C1C(C)=CCCC1(C)C (configuration not stated) | 132 (≈ 530 µM) | 220 (≈ 881 µM) | 157 (≈ 629 µM) | 236 (≈ 945 µM) | – | – | – | – | – | –
3 | CCCCO/N=C(C)\C=C\C1C(C)=CCCC1(C)C (configuration not stated) | 88.9 (≈ 337 µM) | 164 (≈ 621 µM) | 114 (≈ 431 µM) | 174 (≈ 660 µM) | – | – | – | – | – | –
4 | CC1=CCCC(C)(C)C1/C=C/C(C)=N\OCCC(C)C (configuration not stated) | 367 (≈ 1320 µM) | 375 (≈ 1350 µM) | 125 (≈ 452 µM) | 625 (≈ 2250 µM) | – | – | – | – | – | –
5 | CCO/N=C(C)\C=C\C1C(C)=CCCC1(C)C (configuration not stated) | 415 (≈ 1760 µM) | 261 (≈ 1110 µM) | 246 (≈ 1050 µM) | 394 (≈ 1670 µM) | – | – | – | – | – | –
6 | CO/N=C(C)\C=C\C1C(C)=CCCC1(C)C (configuration not stated) | 259 (≈ 1170 µM) | 517 (≈ 2340 µM) | 413 (≈ 1870 µM) | 311 (≈ 1400 µM) | – | – | – | – | – | –
7 | CC1=CCCC(C)(C)C1/C=C/C(C)=N/OC(C)C (configuration not stated) | 35.5 (≈ 142 µM) | 182 (≈ 729 µM) | 56.6 (≈ 227 µM) | 126 (≈ 505 µM) | – | – | – | – | – | –
8 | CCCCCCCCCCO/N=C(C)/C=C/C1C(C)=CCCC1(C)C (configuration not stated) | 842 (≈ 2420 µM) | 681 (≈ 1960 µM) | 1940 (≈ 5590 µM) | 957 (≈ 2750 µM) | – | – | – | – | – | –
9 | CCCCCCO/N=C(C)/C=C/C1C(C)=CCCC1(C)C (configuration not stated) | 573 (≈ 1970 µM) | 428 (≈ 1470 µM) | 895 (≈ 3070 µM) | 751 (≈ 2580 µM) | – | – | – | – | – | –
10 | CCCCCCCO/N=C(C)/C=C/C1C(C)=CCCC1(C)C (configuration not stated) | 975 (≈ 3190 µM) | 392 (≈ 1280 µM) | 919 (≈ 3010 µM) | 717 (≈ 2350 µM) | – | – | – | – | – | –
11 | CCCCO/N=C(C)/C=C/C1C(C)=CCCC1(C)C (configuration not stated) | 113 (≈ 430 µM) | 107 (≈ 408 µM) | 67.9 (≈ 258 µM) | 101 (≈ 382 µM) | – | – | – | – | – | –
12 | CC1=CCCC(C)(C)C1/C=C/C(C)=N/OCC(C)C (configuration not stated) | 45.2 (≈ 172 µM) | 94.1 (≈ 357 µM) | 50.6 (≈ 192 µM) | 103 (≈ 391 µM) | – | – | – | – | – | –
13 | CCCCCCCO/N=C(C)\C=C\C1C(C)=CCCC1(C)C (configuration not stated) | 956 (≈ 3130 µM) | 419 (≈ 1370 µM) | 566 (≈ 1850 µM) | 1090 (≈ 3570 µM) | – | – | – | – | – | –
14 | CC1=CCCC(C)(C)C1/C=C/C(C)=N/OCCC(C)C (configuration not stated) | 257 (≈ 927 µM) | 273 (≈ 986 µM) | 723 (≈ 2600 µM) | 666 (≈ 2400 µM) | – | – | – | – | – | –
15 | CCCCCO/N=C(C)/C=C/C1C(C)=CCCC1(C)C (configuration not stated) | 43.6 (≈ 157 µM) | 32.7 (≈ 118 µM) | 39.2 (≈ 141 µM) | 94.8 (≈ 342 µM) | – | – | – | – | – | –
16 | CCO/N=C(C)/C=C/C1C(C)=CCCC1(C)C (configuration not stated) | 410 (≈ 1740 µM) | 295 (≈ 1250 µM) | 393 (≈ 1670 µM) | 732 (≈ 3110 µM) | – | – | – | – | – | –
17 | CCCCCO/N=C(C)\C=C\C1C(C)=CCCC1(C)C (configuration not stated) | 41.6 (≈ 150 µM) | 21.4 (≈ 77.1 µM) | 57.6 (≈ 207 µM) | 31.1 (≈ 112 µM) | 65 | 40 | Active | >90 | – | –
18 | COC(=O)Nc1nc2ccccc2[nH]1 [CARBENDAZIM] | – | – | – | – | – | – | – | – | 80 | 75
19 | CCCCCCO/N=C(C)\C=C\C1C(C)=CCCC1(C)C (configuration not stated) | 912 (≈ 3130 µM) | 244 (≈ 837 µM) | 327 (≈ 1120 µM) | 963 (≈ 3300 µM) | – | – | – | – | – | –
20 | CC1=CCCC(C)(C)C1/C=C/C(C)=N\OC(C)C (configuration not stated) | 129 (≈ 517 µM) | 190 (≈ 764 µM) | 116 (≈ 467 µM) | 198 (≈ 794 µM) | – | – | – | – | – | –
21 | CCCCCCCCCCO/N=C(C)\C=C\C1C(C)=CCCC1(C)C (configuration not stated) | 1110 (≈ 3190 µM) | 477 (≈ 1370 µM) | 2060 (≈ 5920 µM) | 1760 (≈ 5060 µM) | – | – | – | – | – | –
22 | CO/N=C(C)/C=C/C1C(C)=CCCC1(C)C (configuration not stated) | 238 (≈ 1070 µM) | 442 (≈ 2000 µM) | 388 (≈ 1750 µM) | 307 (≈ 1380 µM) | – | – | – | – | – | –
23 | CCCO/N=C(C)/C=C/C1C(C)=CCCC1(C)C (configuration not stated) | 101 (≈ 406 µM) | 257 (≈ 1030 µM) | 32.4 (≈ 130 µM) | 181 (≈ 727 µM) | – | – | – | – | – | –
24 | CCCCCCCCO/N=C(C)\C=C\C1C(C)=CCCC1(C)C (configuration not stated) | 1360 (≈ 4250 µM) | 584 (≈ 1830 µM) | 1610 (≈ 5050 µM) | 1110 (≈ 3470 µM) | – | – | – | – | – | –
25 | CCCCCCCCO/N=C(C)/C=C/C1C(C)=CCCC1(C)C (configuration not stated) | 1040 (≈ 3250 µM) | 837 (≈ 2620 µM) | 1090 (≈ 3430 µM) | 824 (≈ 2580 µM) | – | – | – | – | – | –
